# Source: ChEMBL document CHEMBL5236552, “Discovery of Soticlestat, a Potent and Selective Inhibitor for Cholesterol 24-Hydroxylase (CH24H)” (J Med Chem, 2021)
# Legend:
# [1] = molecular target: Cholesterol 24-hydroxylase (Homo sapiens, UniProt Q9Y6A2); assay: Inhibition of full length N-terminal his6-tagged human CH24H (28 to 494 residues) expressed in Escherichia coli DH5alpha using [14C] cholesterol as substrate preincubated for 15 mins followed by substrate addition and measured after 5 min in presence of beta-NADPH
# [2] = Metabolic stability in human liver microsome assessed as clearance at 1 uM incubated for 15 to 30 mins in presence of NADPH by LC-MS/MS analysis; format: ADME; details: liver microsomes, time 15-30 min, read-out: CLH
# In short: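 Human liver microsomes (0.2 mg protein/mL) were mixed with compound (1 µM) in phosphate buffer (pH 7.4) and started with an NADPH-generating system. Incubated at 37 °C for 15 and 30 min, with zero-time samples as controls, then stopped with acetonitrile. Remaining compound in the supernatant was measured by LC/MS/MS.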
# CYP3A4 = CYP3A4 (Homo sapiens, UniProt P08684); assay: Inhibition of CYP3A4 (unknown origin) at 10 uM using testosterone as substrate incubated for 60 mins by LC-MS/MS analysis relative to control; format: ADME; details: probe testosterone
# In short: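 CYP3A4-expressing microsomes in 50 mmol/L phosphate buffer (pH 7.4) with an NADPH-generating system (MgCl2, β-NADP+, glucose-6-phosphate, G6P dehydrogenase). Testosterone was the substrate and test compound was 10 µmol/L, with final solvent at 0.5%. Incubated 60 min, stopped with acetonitrile, and 6β-hydroxytestosterone read by LC/MS/MS. Run in triplicate; reported as % activity remaining versus an inhibitor-free control.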
# Sequence of CYP3A4 (P08684 whole entry): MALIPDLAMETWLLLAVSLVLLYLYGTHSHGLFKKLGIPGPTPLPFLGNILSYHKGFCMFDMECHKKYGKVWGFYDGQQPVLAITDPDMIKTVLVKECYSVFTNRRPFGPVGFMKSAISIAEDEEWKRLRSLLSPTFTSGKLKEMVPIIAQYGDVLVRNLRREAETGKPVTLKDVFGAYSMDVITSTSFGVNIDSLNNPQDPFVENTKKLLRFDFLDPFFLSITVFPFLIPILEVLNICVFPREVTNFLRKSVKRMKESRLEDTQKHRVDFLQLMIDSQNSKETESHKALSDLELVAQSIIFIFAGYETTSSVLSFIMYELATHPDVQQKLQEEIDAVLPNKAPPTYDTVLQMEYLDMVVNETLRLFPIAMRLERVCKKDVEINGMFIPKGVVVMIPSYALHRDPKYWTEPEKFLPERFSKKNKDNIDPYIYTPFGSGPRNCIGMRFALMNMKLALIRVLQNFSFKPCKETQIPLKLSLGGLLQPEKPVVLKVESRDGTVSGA
# Sequence of Cholesterol 24-hydroxylase (Q9Y6A2 whole entry, the tested form may be a part): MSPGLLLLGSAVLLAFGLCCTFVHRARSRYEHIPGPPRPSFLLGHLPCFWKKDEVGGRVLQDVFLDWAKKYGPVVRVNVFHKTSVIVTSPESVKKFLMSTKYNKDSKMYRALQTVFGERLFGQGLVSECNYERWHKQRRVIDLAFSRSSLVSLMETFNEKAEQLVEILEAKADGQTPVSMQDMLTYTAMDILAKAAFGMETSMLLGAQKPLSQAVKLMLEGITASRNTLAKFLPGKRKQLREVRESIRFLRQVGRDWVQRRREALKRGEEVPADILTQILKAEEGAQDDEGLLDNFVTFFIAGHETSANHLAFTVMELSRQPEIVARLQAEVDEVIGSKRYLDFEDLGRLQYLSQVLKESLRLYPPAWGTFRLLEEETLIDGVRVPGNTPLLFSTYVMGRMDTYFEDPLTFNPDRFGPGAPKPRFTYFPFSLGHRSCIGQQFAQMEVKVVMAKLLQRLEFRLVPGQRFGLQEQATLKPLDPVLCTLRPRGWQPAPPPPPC
SMILES,IC50 [1] [nM],microsomal CLint at 1 µM [2] [µL/min/mg],"inhibition at 1 h, 10 µM (CYP3A4) [%]"
Cc1ccccc1C1=NN(C(=O)c2ccncc2)C(C)(C)C1,60,,
O=C(c1ccccc1-c1ccncn1)N1CCC(O)(Cc2ccccn2)CC1,36,9,8.8
O=C(c1ccccc1-c1ccncn1)N1CCC(O)(Cc2ccccc2)CC1,4.3,70,17
O=C(c1cccnc1-c1ccncn1)N1CCC(O)(Cc2ccccc2)CC1,19,17,13
O=C(c1ccccc1-c1ccncc1)N1CCC(O)(Cc2ccccc2)CC1,7.9,120,45
Cc1ccc(-c2ccncc2)c(C(=O)N2CCN(Cc3ccccc3)CC2)c1,93,,
O=C(c1ccncc1)N1N=C(c2ccccc2)CC1(O)C(F)(F)F (stereo not drawn),350,,
Cc1ccc(-c2ccncc2)c(C(=O)N2CCC(O)(Cc3ccccc3)CC2)c1,2.7,,67
Cc1ccc(-c2ccncc2)c(C(=O)N2CCC(Cc3ccccc3)C(O)C2)c1 (racemic),16,,

# More lines, now with the values ahead:
IC50 [1] [nM],microsomal CLint at 1 µM [2] [µL/min/mg],"inhibition at 1 h, 10 µM (CYP3A4) [%]",SMILES
74,,,COC1(Cc2ccccc2)CCN(C(=O)c2cc(C)ccc2-c2ccncc2)CC1
> 10000,,60,Cc1ccc(-c2ccnc(C)c2)c(C(=O)N2CCC(O)(Cc3ccccc3)CC2)c1
> 10000,,,Cc1ccc(-c2ccncc2)c(C(=O)N2CCN(C(=O)c3ccccc3)CC2)c1
110,,,Cc1ccc(-c2ccncc2)c(C(=O)N2CCC(Cc3ccccc3)CC2)c1
100,,5.3,O=C(c1cccnc1-c1ccncc1)N1CCC(O)(Cc2ccccn2)CC1
4.9,,91,Cc1ccc(-c2ccncc2C)c(C(=O)N2CCC(O)(Cc3ccccc3)CC2)c1
540,,,CCC1(O)CCN(C(=O)c2cc(C)ccc2-c2ccncc2)CC1
